A selection: hits, their analogues and other compounds. The true share with any hit is near 3%.
HTR1E antagonist: 5-HT1E (human) receptor antagonism. CHO 5-HT1E Ga15 NFAT-bla reporter, FRET, antagonist. inhibition, % at 6 µM. 0.99% of 65,000 active;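 active = inhibition above a set limit, the mean inhibition across every tested compound plus 3 SD, cut at about 29% in these data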;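 also: signal is the 460 over 535 nm emission ratio of beta-lactamase substrate; 0% = agonist plus DMSO wells and 100% = wells without agonist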
S1P3 agonist: agonists of human S1P3 receptor; S1P3 NFAT-BLA reporter cells, agonism, FRET ratio; relative to 1 µM S1P, basal subtracted; activation, % at 4.5 µM; 0.1% of 60,000 active; AID 373; Q99500;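 active = activation above the screen-wide mean plus 3 SD, cut at about 4.5% in these data, passing the limit was not always enough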
Target sequence (Q99500 whole entry, looked up): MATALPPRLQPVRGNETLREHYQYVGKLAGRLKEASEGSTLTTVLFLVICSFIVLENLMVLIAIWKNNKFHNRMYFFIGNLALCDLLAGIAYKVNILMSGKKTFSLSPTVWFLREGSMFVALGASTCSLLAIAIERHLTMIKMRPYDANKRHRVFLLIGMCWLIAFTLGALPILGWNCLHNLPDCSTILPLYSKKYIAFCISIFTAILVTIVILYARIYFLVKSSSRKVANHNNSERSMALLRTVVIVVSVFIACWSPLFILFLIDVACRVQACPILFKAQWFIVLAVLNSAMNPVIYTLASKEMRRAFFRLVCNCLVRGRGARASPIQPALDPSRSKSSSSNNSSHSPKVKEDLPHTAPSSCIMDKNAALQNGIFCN
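Assay system: stable CHO line with human S1P3, Gα16, NFAT-BLA reporter; Detection: FRET β-lactamase substrate fluorescence, excitation 405 nm, 460/535 nm emission ratio, background-subtracted; Read-out: percent activation versus median 1 µM S1P response, basal-subtracted, per plate; Incubation: cells plated overnight, compound 4 h 37 °C, substrate 2 h RT.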
HTR1A agonist: activates the human 5-HT1a serotonin receptor; CHO 5-HT1a Ga15 NFAT-bla reporter, FRET ratio; 0% basal, 100% maximal reference agonist; activation, % at 10 µM; 0.56% of 65,000 active;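 active = activation above the screen-wide mean activation plus 3 SD, cut at about 19% in these data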;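 also: 0% = DMSO wells and 100% = 5-CT at EC100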
5HT1a antag: antagonists of human 5-HT1a serotonin receptor; inhibition, % at 10 µM; AID 612; P08908; CHO 5-HT1a Ga15 NFAT-bla reporter, antagonist mode; 0.68% of 62,000 active;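 active = inhibition above the mean of all tested compounds plus 3 SD, cut at about 43% in these data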;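 also: receptor stimulated by 5-CT agonist at 100 nM near EC80; beta-lactamase reporter measured by ratiometric fluorescence of a cleavable substrate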
S1P1 ag-PAM: activates or potentiates agonism at human S1P1 receptor; activation, % at 9.5 µM; S1P1 CRE-bla cells, forskolin, beta-lactamase FRET, potentiator mode; S1P1 agonist co-added at EC20, 2 nM; 100% = saturating reference agonist, 0% = basal; 0.57% of 56,000 active; AID 449;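 active = activation above a cutoff set at the mean activation of all tested compounds plus 3 SD, cut at about 54% in these data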;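 also: forskolin at 4 µM as EC80 and the EC20 agonist is SEW2871; 100% = SEW2871 at its EC100 plus forskolin at EC80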
5HT1E ag: 5-HT1E (human) receptor agonism. activation, % at 6 µM. CHO 5-HT1E Ga15 NFAT-bla reporter, FRET; 0% DMSO wells, 100% control agonist wells. P28566. 0.69% of 65,000 active;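 active = activation above a set limit, the screen-wide mean activation plus 3 SD, cut at about 8.5% in these data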;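 also: 100% = positive control agonist at 1 µM giving full maximal response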
* hit, by the source's call.

Results for O=C(NC[P+](=O)O)OCc1ccccc1 ?
HTR1E antagonist: -2; S1P3 agonist: 1; HTR1A agonist: -3; 5HT1a antag: -4; S1P1 ag-PAM: -18; 5HT1E ag: 1

How did CC(C)OC(=O)c1c(N)n(Cc2ccco2)c2nc3ccccc3nc12 do in these assays?
HTR1E antagonist: 29*; S1P3 agonist: -4; HTR1A agonist: 6; S1P1 ag-PAM: -32; 5HT1E ag: 0

Results for Cc1n[nH]c(C)c1CCN ?
HTR1E antagonist: 6; S1P3 agonist: 0; HTR1A agonist: -2; 5HT1a antag: 7; S1P1 ag-PAM: -1; 5HT1E ag: -1

Results for CC(N=Cc1c(O)[nH]c(=O)[nH]c1=O)c1ccccc1 (stereo unspecified) ?
HTR1E antagonist: -1; S1P3 agonist: 0; HTR1A agonist: -4; 5HT1a antag: -13; S1P1 ag-PAM: -8; 5HT1E ag: 0

How did O=P(C(c1c[nH]c2ccccc12)N1CCOCC1)(N1CCOCC1)N1CCOCC1 (stereo unspecified) do in these assays?
HTR1E antagonist: 3; S1P3 agonist: -1; HTR1A agonist: -1; 5HT1a antag: 9; S1P1 ag-PAM: 4; 5HT1E ag: 0

How did CCC(=NCCOc1ccc(Cl)cc1)c1c(O)n(C)c(=O)n(C)c1=O do in these assays?
HTR1E antagonist: 16; S1P3 agonist: -7; HTR1A agonist: 0; S1P1 ag-PAM: 62*; 5HT1E ag: -2

Results for Cc1[nH]c2c(C(F)(F)F)cccc2c1CCN ?
HTR1E antagonist: 22; S1P3 agonist: 0; HTR1A agonist: -1; 5HT1a antag: 7; S1P1 ag-PAM: 16; 5HT1E ag: 67*

Results for COc1ccc(C(=O)N2CCOCC2)cc1S(=O)(=O)N1CCC(C)CC1 ?
HTR1E antagonist: -2; S1P3 agonist: 0; HTR1A agonist: 40*; 5HT1a antag: -8; 5HT1E ag: 0

How did CN1CCN(c2nccc3c2ncn3C)CC1 do in these assays?
HTR1E antagonist: -6; S1P3 agonist: -1; HTR1A agonist: -2; 5HT1a antag: 1; S1P1 ag-PAM: -25; 5HT1E ag: 9.8*

How did O=C1CN=C(c2ccccc2)c2oc3ccc(Br)cc3c2N1 do in these assays?
HTR1E antagonist: 10; S1P3 agonist: -1; HTR1A agonist: 0; 5HT1a antag: 15; S1P1 ag-PAM: -31; 5HT1E ag: 0

What do the screens show for `C[N+]12CCC(CC1)C(C#N)(N1CCOCC1)C2` (stereo unspecified)?
HTR1E antagonist: -9; S1P3 agonist: 0; HTR1A agonist: 1; 5HT1a antag: -1; S1P1 ag-PAM: -11; 5HT1E ag: -1

How did CCCC(C)C1(CC)C(=O)NC(=Nc2ccc(F)cc2)NC1=O (stereo unspecified) do in these assays?
HTR1E antagonist: -5; S1P3 agonist: -1; HTR1A agonist: -5; 5HT1a antag: -11; S1P1 ag-PAM: -17; 5HT1E ag: 0

Results for c1ccc2[nH]c(CCNC3CCCCC3)nc2c1 ?
HTR1E antagonist: -3; S1P3 agonist: 0; HTR1A agonist: 0; 5HT1a antag: 4; S1P1 ag-PAM: 9; 5HT1E ag: 0

What do the screens show for `COc1cccc(OC)c1C1=NCC(=O)Nc2c1oc1ccc(Br)cc21`?
HTR1E antagonist: 80*; S1P3 agonist: -1; HTR1A agonist: -2; 5HT1a antag: 71*; S1P1 ag-PAM: 4; 5HT1E ag: -1

What do the screens show for `CC[C@@H](CO)NC(=O)[C@@H]1C=C2c3cccc4c3c(cn4C)C[C@H]2N(C)C1`?
HTR1E antagonist: -6; S1P3 agonist: -3; HTR1A agonist: 53*; S1P1 ag-PAM: -19; 5HT1E ag: 95*

Results for COc1ccccc1N1CCN(Cc2ccccc2Cl)CC1 ?
HTR1E antagonist: -1; S1P3 agonist: -1; HTR1A agonist: -1; 5HT1a antag: 20; S1P1 ag-PAM: -15; 5HT1E ag: 8

How did O=C(c1ccc(Cl)cc1)C12CN3CN(CN(C3)C1)C2 do in these assays?
HTR1E antagonist: -11; S1P3 agonist: 0; HTR1A agonist: -7; 5HT1a antag: 5; S1P1 ag-PAM: -30; 5HT1E ag: 1
